# In the library only some 2.4% were active in any assay of this set; here they are far more common.
# VIM-2 inhibitor: blocks Pseudomonas aeruginosa VIM-2 metallo-beta-lactamase. purified VIM-2, nitrocefin hydrolysis, epi-absorbance fluorescence. inhibition, % at 5.6 µM. 290,000 tested, 0.89% active;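 active means inhibition above the mean of all tested compounds plus 3 SD, cutoff set per screening run, cut at about 7.5% in these data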;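 further: red hydrolysis product quenches plate fluorescence so inhibitors raise well fluorescence; 0% = enzyme with DMSO and 100% = DMSO without enzyme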
# HGIII-sPLA2 inh: Inhibits HGIII-sPLA2 liposome hydrolysis, primary screen. 370,000 tested, 0.56% active. inhibition, % at 12.2 µM. Q9NZ20. QFRET BODIPY PC-A2 liposome hydrolysis, fluorescence. AID 743126;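 active means inhibition above mean plus 3 SD of compounds lying within the high and low control bounds, cut at about 19% in these data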;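 further: 0% = median of test compound wells and 100% = no enzyme DMSO wells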
# IMP-1 inh: blocks Pseudomonas aeruginosa IMP-1 metallo-beta-lactamase | purified IMP-1, nitrocefin hydrolysis, epi-absorbance fluorescence | inhibition, % at 5.6 µM | 290,000 tested, 0.45% active | AID 1556;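 active means inhibition above the mean plus 3 SD of all compounds in the same screening run, cut at about 4.5% in these data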;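 further: 0% = IMP-1 with DMSO and 100% = DMSO wells lacking enzyme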
#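 System: purified IMP-1 / Input: IMP-1 dispensed at 0.2 nM / Medium: 50 mM HEPES pH 7.1, 50 µM ZnSO4, 0.05% Brij 35 / Timing: 15 min enzyme–compound preincubation, then 25 min nitrocefin reaction, 25 °C / Technique: plate fluorescence quenching by hydrolysis product, ex 480/em 530 nm / Repeats: singlicate testing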
# PfM18AAP inh-1: PfM18AAP enzyme inhibition; 290,000 tested, 1.2% active; inhibition, % at 7.35 µM; AID 1822; recombinant PfM18AAP, H-Glu-NHMec fluorogenic cleavage;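 active means inhibition above the campaign mean inhibition over all tested compounds plus 3 SD, cut at about 28% in these data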;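 further: 0% = plate median of test compound wells and 100% = 2 mM ZnCl2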
# PfM18AAP inh-2: confirmation of Plasmodium falciparum M18 aspartyl aminopeptidase inhibitors. inhibition, % at 7.35 µM. 2,400 tested, 28% active. shares compounds with PfM18AAP inh-1. recombinant PfM18AAP, H-Glu-NHMec fluorogenic cleavage;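 active means mean inhibition over replicate wells above the hit cutoff set for the earlier primary screen, cut at about 29% in these data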;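 further: 0% = median of test compound wells and 100% = 2 mM ZnCl2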
# CTSL1 counter: counter-screen for PFM18AAP inhibitors: confirmation of human cathepsin L inhibitors; 2,400 tested, under 10 active; shares compounds with PfM18AAP inh-1; purified cathepsin L1, Z-Leu-Arg-MCA fluorescence; AID 2178; inhibition, % at 5.96 µM;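 active means average inhibition across replicates above the hit cutoff set in the earlier primary screen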;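 further: 0% = median of test compound wells and 100% = Z-Phe-Ala-diazomethylketone 1 µM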
# Target sequence (P07711 whole entry, looked up): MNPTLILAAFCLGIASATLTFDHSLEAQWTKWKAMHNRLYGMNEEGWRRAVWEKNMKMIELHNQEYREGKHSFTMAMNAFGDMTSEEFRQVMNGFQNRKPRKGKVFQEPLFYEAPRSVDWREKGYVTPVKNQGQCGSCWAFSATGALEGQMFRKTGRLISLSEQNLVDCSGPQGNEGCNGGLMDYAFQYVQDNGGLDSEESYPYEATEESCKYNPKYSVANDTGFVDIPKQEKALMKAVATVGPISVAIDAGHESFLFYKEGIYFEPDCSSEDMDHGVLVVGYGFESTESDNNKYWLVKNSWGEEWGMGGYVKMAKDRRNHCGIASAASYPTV
# * = called active by the depositor; x = not tested or not shown.
SMILES,VIM-2 inhibitor,HGIII-sPLA2 inh,IMP-1 inh,PfM18AAP inh-1,PfM18AAP inh-2,CTSL1 counter
NS(=O)(=O)c1ccc(Nc2nc(-c3ccc(O)cc3)cs2)cc1,-1,-26,0,45*,44*,-2
C=CCN(CC#CC1=CCCCC1)CC1CC1,x,3,x,x,x,x
Clc1ccccc1-c1nn2c(-c3cc(-c4ccccc4)n[nH]3)nnc2s1,x,-10,x,x,x,x
Cc1cc(C)c(NC(=S)NCC2CCN(C(C)c3ccccc3)C2)c(C)c1 (centres undefined),-1,7,-1,53*,3,-2
COc1cc(NC(=O)NNC(=O)c2cc3occc3n2C)cc(OC)c1OC,-4,1,-4,60*,30*,-1
O=C(CNS(=O)(=O)c1ccccc1)NCC(=O)N1CCCCC1,1,5,-1,-1,x,x
CCn1c(=O)c2cc(C(=O)Nc3ccc(OC)cc3OC)sc2c2ccccc21,0,3,-1,-6,x,x
CC(=O)Nc1ccc2c(c1)C(=O)N(C)[C@H]1CC[C@H](CC(=O)NCc3ccc(F)cc3)O[C@@H]1CO2,x,-11,x,x,x,x
O=c1c2cn[nH]c2[nH]c(=S)n1-c1ccccc1F,-3,8,-6,57*,-1,-5
O=C(Cc1ccc(F)cc1)Nc1ccccc1N1CCCC1,-3,1,-2,33*,-30,-5
CCOc1ccc(-c2c(C)sc3nc[nH]c(=O)c23)cc1,-1,-1,-2,-2,x,x
O=C(O)c1c[nH]c(=S)n1-c1ccc(F)cc1,-1,2,0,51*,39*,-2
CC(C)(C)NC(=O)C(Cc1ccccc1)N1C(=O)c2ccccc2C1=O (centres undefined),-1,7,-2,4,x,x
Nc1nc(/C=C/c2ccc(F)cc2)nc(-c2ccccc2O)n1,1,2,1,-11,x,x
COc1ccc(C(=O)O[C@@H]2CCC[C@@]3(C(=O)N(Cc4ccccc4)c4ccccc43)[C@H]2NC(=O)CCc2ccccc2)cc1OC,x,-5,x,x,x,x
C/C(=N\NS(=O)(=O)c1ccc(Br)cc1)c1ccncc1,-2,-2,-1,53*,14,-5
CC(=O)Nc1cccc(-c2ccnc3c2CC(C)(C(=O)Nc2cccc(Oc4ccccc4)c2)O3)c1 (centres undefined),x,-32,x,x,x,x
c1cc(SSc2ccncc2)ccn1,-4,2,-3,62*,50*,-1
Oc1ccc(/C=N\Nc2cc(N3CCOCC3)nc(N3CCOCC3)n2)c(O)c1,-3,-15,-4,26,x,x
CC1(C)CC(CC(=O)NNc2nc(-c3ccccc3)cs2)C(=O)O1 (centres undefined),-2,10,-4,34*,-1,-7
N#CC/C(N)=N/Nc1nc2ccccc2nc1Cc1ccccc1,-3,-9,-5,36*,9,-4
COc1cccc(C(=O)Nc2nnc(SCC(=O)NC3CCCC3)s2)c1,6,11,-3,-1,x,x
CC(C)(C)c1ccc(OCc2ccc(C(=O)N/N=C/c3ccc(O)c(O)c3)cc2)cc1,-4,5,-4,36*,-5,-6
O=C(Nc1cccc(C(=O)N2CCCC2)c1)C1CC1,x,-2,x,x,x,x
Cc1ccc(NC(=S)Nn2cnnc2)cc1,0,-1,-2,77*,67*,0
SMILES,VIM-2 inhibitor,HGIII-sPLA2 inh,IMP-1 inh,PfM18AAP inh-1,PfM18AAP inh-2,CTSL1 counter
CN(C)S(=O)(=O)c1ccc(C(=O)Nc2cc3c(cc2C(=O)O)OCCCO3)cc1,1,-3,-1,0,x,x
O=C(OCc1cn(Cc2cc(F)ccc2F)nn1)N1CCOCC1,x,-1,x,x,x,x
Cc1cc(C(F)(F)F)cc(NNC(=O)NC(=O)c2c(F)cccc2Cl)n1,-4,7,-2,42*,-3,6
O=C(O)C1OC(Oc2cc3oc(-c4ccccc4)cc(=O)c3c(O)c2O)C(O)C(O)C1O (centres undefined),-1,3,-2,44*,13,-1
Cc1cc(C)n(C(C)CC(=O)Nc2ccc3c(c2)OCCO3)n1 (centres undefined),1,6,2,9,x,x
Nc1nncn1C(=O)c1ccc(Cl)cc1Cl,-3,-3,-3,37*,51*,-1
O=C(NNc1ccccc1[N+](=O)[O-])Nc1ccc(F)cc1,-2,4,-2,38*,1,4
COc1ccc(/C=C(\C#N)C(=O)Nc2cc(S(=O)(=O)N3CCOCC3)ccc2N2CCCC2)cc1,-4,-15,-2,40*,0,-4
C[C@@H]1CN([C@H](C)CO)C(=O)c2cc(Br)cnc2O[C@H]1CN(C)Cc1ccccc1F,x,4,x,x,x,x
O=C(NCc1cccs1)O[C@H]1CC[C@@]23CCCN2C(=O)CCC[C@H]3C1,x,5,x,x,x,x
NNc1nc2sc3c(c2c(=O)n1Cc1ccccc1)CCC3,-3,-8,-3,-11,x,x
Oc1ccc(O)c(C=NNC(=S)NC2CC3CC2C2C=CCC32)c1 (centres undefined),x,19,x,x,x,x
CCOC(=O)[C@]12CCCC=C1N(CCCOC)C(=O)[C@@H]2CC(=O)N1CCCCC1,x,1,x,x,x,x
O=C(N/N=C/c1ccc2c(c1)OCO2)c1ccc2c(c1)OCCO2,-3,-1,-3,3,x,x
O=C(CNS(=O)(=O)c1ccccc1)NNC(=O)C(Cl)Cl,-4,0,-5,50*,27,9
COc1ccccc1NS(=O)(=O)c1cc(NC(=O)c2sccc2C)ccc1N1CCCC1,-1,-11,-1,56*,8,-2
Cc1cccc(NC(=O)c2cc(-c3cc(C)ccc3O)n[nH]2)c1,0,-5,0,-11,x,x
CCOC(=O)c1cc(C(=O)Nc2sc3c(c2C#N)CCCC3)nn1C,-3,13,-3,37*,-39,-4
CC1CCN(c2ccc(/C=N\Nc3nncn3N)cc2[N+](=O)[O-])CC1,-2,-2,-4,53*,-18,-4
CCCCn1c(-c2c(Cl)c(C)nn2C)n[nH]c1=S,2,18,-4,23,x,x
COc1ccc(C2CC(=O)N3CN(c4ccc(C)c(Cl)c4)CSC3=C2C#N)cc1OC (centres undefined),-3,9,-1,35*,-4,-2
Cc1ccc(S(=O)(=O)Nc2ccc(O)c(Sc3ncn[nH]3)c2)cc1,-5,-59,-3,56*,22,-9
NNC(=O)c1ccccc1OCc1ccccc1,-1,-4,-4,-2,x,x
Nc1ncnc(Sc2ncccn2)c1[N+](=O)[O-],-3,2,-4,34*,-90,2
Cc1ccc(S(=O)(=O)N2Cc3ccccc3CC2C(=O)Nn2cnnc2)cc1 (centres undefined),-5,-8,-4,41*,36*,-3
O=C(OC12CCCN(C1)/C(=C/c1ccncc1)C2)c1ccc(Cl)cc1 (centres undefined),x,-1,x,x,x,x
COC(=O)[C@]12C[C@H](CC(=O)NCC3CCCCC3)C(=O)N(Cc3ccco3)C1=C[C@H](COCc1ccccc1)O[C@@H]2C,x,3,x,x,x,x
CC(=O)NNC(=O)CN1C(=O)/C(=C/c2ccccc2)SC1=S,5,-3,9.6*,34*,-29,4
COc1ccc2cc(CN(Cc3ccco3)Cc3nnnn3C3CCCCC3)c(=O)[nH]c2c1,-1,-42,-1,35*,-37,-4

# Compound activity: PubChem, The Scripps Research Institute Molecular Screening Center
